Measured values reported in ChEMBL document CHEMBL4043142, “Discovery of new leads against Mycobacterium tuberculosis using scaffold hopping and shape based similarity” (Bioorg Med Chem, 2017).
In brackets after ≈: the same amount, converted by molar mass.

What was measured:
[1] = tested on: Mycobacterium tuberculosis; assay: Antitubercular activity against Mycobacterium tuberculosis H37Rv ATCC 25618 after 6 days by resazurin dye based assay; type: functional; settings: H37Rv ATCC 25618, 144 h
Vero = assay: Cytotoxicity against African green monkey Vero cells after 72 hrs by MTT assay; type: cell-based; settings: Chlorocebus sabaeus
HepG2 [2] = assay: Cytotoxicity against human HepG2 cells after 48 hrs by CellTiter-Glo assay; type: cell-based; settings: HepG2, 48 h
[3] = Half life in mouse microsomes; type: ADME, Microsome
[4] = Protection index, ratio of IC50 for HepG2 cells to MIC for Mycobacterium tuberculosis H37Rv
[5] = Protection index, ratio of IC50 for African green monkey Vero cells to MIC for Mycobacterium tuberculosis H37Rv
[6] = tested on: Mycobacterium tuberculosis; assay: Antitubercular activity against Mycobacterium tuberculosis H37Rv after 5 days by microplate alamar blue assay; type: functional; settings: 120 h
Staphylococcus aureus = assay: Antimicrobial activity against gram-positive Staphylococcus aureus ATCC 43300 at 32 ug/ml after 18 hrs; type: functional; settings: ATCC 43300, 18 h
Procedure, shortened: (§1)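 Whole-cell growth inhibition screen at a single final concentration of 32 µg/mL, in duplicate on different plates, with 0.3% DMSO final. Bacteria grown overnight in cation-adjusted Mueller Hinton broth at 37°C, diluted 40-fold, and grown 1.5-3 h to mid-log. Wells seeded at 5×10^5 CFU/mL and incubated 18 h at 37°C without shaking. OD600 read; percent inhibition calculated against media-only and untreated-bacteria controls on the same plate. Colistin (Gram-negative) and vancomycin (Gram-positive) were the standards.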

Pseudomonas aeruginosa = assay: Antimicrobial activity against gram-negative Pseudomonas aeruginosa ATCC 27853 at 32 ug/ml after 18 hrs; type: functional; settings: ATCC 27853, 18 h; procedure, shortened: as §1
Candida albicans = assay: Antifungal activity against Candida albicans ATCC 90028 at 32 ug/ml after 24 hrs; type: functional; settings: ATCC 90028, 24 h
[7] = tested on: Mycobacterium tuberculosis; assay: Antitubercular activity against Mycobacterium tuberculosis H37Rv at 50 ug/ml after 5 days by microplate alamar blue assay relative to control; type: functional; settings: 120 h
Procedure, shortened: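 M. tuberculosis H37Rv tested by microplate alamar blue assay, reading the resazurin-to-resorufin colour change, at an initial 50 µg/ml. Rifampicin and isoniazid were the standards.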

[8] = tested on: Mycobacterium tuberculosis; assay: Antitubercular activity against clinical isolates of Mycobacterium tuberculosis by broth microdilution assay; type: functional
Klebsiella pneumoniae = assay: Antimicrobial activity against gram-negative Klebsiella pneumoniae ATCC 700603 at 32 ug/ml after 18 hrs; type: functional; settings: ATCC 700603, 18 h; procedure, shortened: as §1
Acinetobacter baumannii = assay: Antimicrobial activity against gram-negative Acinetobacter baumannii ATCC 19606 at 32 ug/ml after 18 hrs; type: functional; settings: ATCC 19606 = CIP 70.34 = JCM 6841, 18 h; procedure, shortened: as §1
Cryptococcus neoformans = assay: Antifungal activity against Cryptococcus neoformans var. grubii ATCC 208821 at 32 ug/ml after 24 hrs; type: functional; settings: ATCC 208821, 24 h
Procedure, shortened: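 Single-concentration antifungal screen at a final 32 µg/mL, n=2 on different plates. Fungi grown 3 days on YPD agar at 30°C; suspension of 1-5×10^6 cells/mL made from five colonies, then diluted in YNB broth. Incubated 35°C for 24 h without shaking. C. albicans read at OD530. C. neoformans read as OD600-570 after resazurin (0.001% final) and a further 2 h at 35°C. Inhibition calculated against on-plate controls; fluconazole was the standard.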

HepG2 [9] = assay: Cytotoxicity against human HepG2 cells after 24 hrs by MTT assay; type: cell-based; settings: HepG2, 24 h
Procedure, shortened: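 HepG2 cells seeded at 25,000-50,000 per well and allowed to adhere about 24 h at 37°C in 5% CO2. Serial dilutions (300, 100, 50, 10, 1, 0.1 µM) added in triplicate and incubated 24 h. MTT added to 10% of the total volume for 2-4 h in the dark. Formazan dissolved in 100% DMSO, absorbance read at 570 nm, and IC50 calculated.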

[10] = Cytotoxicity against African green monkey Vero cells after 72 hrs by sulforhodamine B assay; type: cell-based; settings: chlorocebus sabaeus
[11] = Drug metabolism in rat liver microsomes after 60 mins; type: ADME, microsome; settings: read-out: Drug metabolism
Procedure, shortened: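 Rat liver microsomes incubated with compound for 60 min. Stability followed as the peak area ratio of compound to internal standard. p-Nitrophenol conversion to p-nitrocatechol served as the positive control.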

Liver = assay: Drug level in rat liver microsomes treated with p-nitrophenol after 60 mins; type: ADME, microsome; settings: 1 h
Procedure, shortened: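 p-Nitrophenol incubated 60 min with rat liver microsomes as the positive control; its conversion to p-nitrocatechol was measured.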

Row | Structure (SMILES) | MIC95 [6] [µg/mL] | inhibition at 32 µg/mL (Staphylococcus aureus) [%] | inhibition at 32 µg/mL (Pseudomonas aeruginosa) [%] | inhibition at 32 µg/mL (Candida albicans) [%] | inhibition at 50 µg/mL [7] [%] | further results
1 | COc1ccc(-c2cc(CN3CCSCC3)c(C)n2-c2ccc(F)cc2)cc1 |  |  |  |  |  | MIC [1]: 0.2 µM (≈ 0.0793 µg/mL); IC50 (Vero): > 302 µM; IC50 (HepG2 [2]): > 2420 µM; half-life [3]: < 5 min; Ratio [4]: 127.5 - 1937.5; Ratio [5]: 127.5 - 1937.5
2 | CSc1ccc(-c2cc(CN3CCSCC3)c(C)n2-c2ccc(F)cc2)cc1 |  |  |  |  |  | MIC [1]: 0.16 µM (≈ 0.066 µg/mL); IC50 (Vero): 15.2 µM; IC50 (HepG2 [2]): 5.9 µM; half-life [3]: 10 min; Ratio [4]: 127.5 - 1937.5; Ratio [5]: 127.5 - 1937.5
3 | Cc1ccn2c(CN3CCOCC3)c(-c3ccccc3)nc2c1 | 40 (≈ 130 µM) | 15.8 to 23.5 | 10.6 to 15.2 | 0.89 to 1.68 | 95 | 
4 | Cc1c(CN2CCN(C)CC2)cc(-c2ccc(Cl)cc2)n1-c1ccc(Cl)cc1 |  |  |  |  |  | MIC [1]: 5 µM (≈ 2.07 µg/mL); IC50 (HepG2 [2]): 7.8 µM; half-life [3]: > 30 min; Ratio [4]: 127.5 - 1937.5; Ratio [5]: 127.5 - 1937.5; MIC [8]: 1.5 µg/mL (≈ 3.62 µM)
5 | Cc1ccc(-c2cc(CN3CCSCC3)c(C)n2-c2ccc(F)cc2)cc1 |  |  |  |  |  | MIC [1]: 0.16 µM (≈ 0.0609 µg/mL); IC50 (Vero): 179 µM; IC50 (HepG2 [2]): 24 µM; half-life [3]: 8.2 min; Ratio [4]: 127.5 - 1937.5; Ratio [5]: 127.5 - 1937.5
6 | COc1ccc(-c2nc3ccccc3n2-c2ccc(Cl)cc2)c(OC)c1 | 48.3 (≈ 132 µM) | 10.9 to 14.2 |  | 2.68 to 3.53 | 95 | inhibition at 32 µg/mL (Klebsiella pneumoniae): 3.25 to 9.39%
7 | Fc1ccc(-c2nc3ccccn3c2CN2CCOCC2)cc1 | 22.2 (≈ 71.3 µM) | 22.3 to 30.3 | 11 to 14.3 | 0.63 to 5.39 | 95 | 
8 | COc1ccc(-c2nc3ccccc3n2-c2ccccc2)cc1O | 8 (≈ 25.3 µM) | 7.7 to 15.5 | 1.32 to 7.73 | 6.64 to 11.3 | 95 | 
9 | Cc1c(CN2CCOCC2)cc(-c2ccc(C(C)C)cc2)n1-c1ccc(F)cc1 |  |  |  |  |  | MIC [1]: 0.12 µM (≈ 0.0471 µg/mL); IC50 (Vero): 50.1 µM; IC50 (HepG2 [2]): 15.3 µM; half-life [3]: > 30 min
10 | Cc1ccn2c(CN3CCCCC3)c(-c3ccccc3)nc2c1 | 33.7 (≈ 110 µM) |  |  |  | 95 | 
11 | COc1ccc(-c2nc3ccccc3n2-c2ccc(C(C)C)cc2)cc1 | > 50 | 6.25 to 12.4 | 6.29 to 15.7 | 13.1 to 14.2 | 68 | inhibition at 32 µg/mL (Acinetobacter baumannii): 23.8 to 36.1%; inhibition at 32 µg/mL (Cryptococcus neoformans): 7.06 to 11%
12 | COc1ccc(-c2nc3ccccc3n2-c2cc(C)ccc2C)cc1 | > 50 | 9.57 to 10 | 5.72 to 19.7 | 1.69 to 4.32 | 80 | inhibition at 32 µg/mL (Acinetobacter baumannii): 3.5 to 38.8%
13 | c1ccc(-c2nc3ccccn3c2CN2CCCCC2)cc1 | > 50 | 14.8 to 19.4 | 11.4 to 17.7 | 2.41 to 3.93 | 95 | inhibition at 32 µg/mL (Acinetobacter baumannii): 1.56 to 10.4%
14 | COc1ccc(-c2nc3ccccc3n2-c2ccc(F)cc2)cc1 | > 50 | 11.6 to 12.7 | 5.18 to 12.8 | 1.62 to 1.69 | 6 | 
15 | c1ccc(-c2nc3ccccn3c2CN2CCOCC2)cc1 | > 50 | 26.1 to 28.6 | 9.04 to 16.5 | 0.3 to 6.38 | 95 | inhibition at 32 µg/mL (Klebsiella pneumoniae): 2.52 to 13.8%; inhibition at 32 µg/mL (Cryptococcus neoformans): 2.71 to 3.04%
16 | Cc1ccn2c(CN3CCOCC3)c(-c3ccc(F)cc3)nc2c1 | 23.9 (≈ 73.5 µM) | 20.1 to 21.8 | 9.71 to 27 | 2.74 to 7.44 | 95 | 
17 | COc1ccc(-c2nc3ccccc3n2-c2cccc(Cl)c2)cc1 | > 50 | 14.1 to 16 | 7.07 to 24.5 | 4.66 to 7.76 | 0 | 
18 | Cc1ccc2nc(-c3ccc(F)cc3)c(CN3CCOCC3)n2c1 | 17 (≈ 52.2 µM) | 25.1 to 26.2 |  | 3.4 to 6.17 | 95 | 
19 | COc1ccc(-c2nc3ccccc3n2-c2ccc(Cl)cc2)cc1OC | 20.3 (≈ 55.6 µM) | 1.03 to 9.81 |  | 7.63 to 8.23 | 95 | inhibition at 32 µg/mL (Acinetobacter baumannii): 39.9 to 42.6%; inhibition at 32 µg/mL (Cryptococcus neoformans): 0.95 to 4.02%; IC50 (HepG2 [9]): 49.9 µM; GI50 at 72 h [10]: 8.2 µM; metabolised at 1 h [11]: 5%
20 | Oc1ccc(-c2nc(-c3ccccc3)cn2-c2ccccc2)cc1 | 17.8 (≈ 57 µM) |  |  |  | 95 | 
21 | COc1ccc(-c2nc3ccccc3n2-c2ccc(Br)cc2)cc1 | > 50 | 12.3 to 15 |  | 9.75 to 11.7 | 92 | inhibition at 32 µg/mL (Acinetobacter baumannii): 1.56 to 58.1%; IC50 (HepG2 [9]): 113 µM; GI50 at 72 h [10]: 5 µM; metabolised at 1 h [11]: 2%
22 | COc1ccc(-c2nc3ccccc3n2-c2ccc(Cl)cc2)cc1 | 2.3 (≈ 6.87 µM) |  | 1.34 to 9.75 | 12.2 to 12.9 | 95 | IC50 (HepG2 [9]): 203 µM; GI50 at 72 h [10]: 29 µM; metabolised at 1 h [11]: 0%
23 | COc1ccc(-c2nc3ccccc3n2-c2cccc(OC)c2)cc1 | > 50 | 7.42 to 20.4 | 9.8 to 11.2 | 5.26 to 8.76 | 14 | inhibition at 32 µg/mL (Acinetobacter baumannii): 19.7 to 59.9%
24 | COc1ccc(-c2nc(-c3ccccc3)cn2-c2ccccc2)cc1 | 20.3 (≈ 62.2 µM) | 3.07 to 13.3 | 2.98 to 16.6 | 17.5 to 26.4 | 95 | inhibition at 32 µg/mL (Acinetobacter baumannii): 23.1 to 34.8%
25 | COc1cccc(-c2nc3ccccc3n2-c2ccc(Cl)cc2)c1 | > 50 |  | 2.25 to 13 | 4.73 to 28.1 | 67 | inhibition at 32 µg/mL (Acinetobacter baumannii): 49.4 to 50.8%; inhibition at 32 µg/mL (Cryptococcus neoformans): 6.16 to 19.6%
26 | O=[N+]([O-])c1ccc(O)c(O)c1 [4-Nitrocatechol] |  |  |  |  |  | Drug metabolism (Liver): Metabolite_Detected
27 | NNC(=O)c1ccncc1 [ISONIAZID] | 0.06 to 0.11 (≈ 0.438 to 0.802 µM) |  |  |  | 95 | 
28 | CO[C@H]1/C=C/O[C@@]2(C)Oc3c(C)c(O)c4c(O)c(c(/C=N/N5CCN(C)CC5)c(O)c4c3C2=O)NC(=O)/C(C)=C\C=C\[C@H](C)[C@H](O)[C@@H](C)[C@@H](O)[C@@H](C)[C@H](OC(C)=O)[C@@H]1C [RIFAMPIN] | 0.03 to 0.5 (≈ 0.0365 to 0.608 µM) |  |  |  | 95 | 
